PME-1 inh: PME-1 inhibitors via competitive probe labeling, primary screen, biochemical, fluorescence polarization, FP-Rh probe, HTS | inhibition, % at 5.9 µM | recombinant PME-1 | 320,000 compounds, 0.53% hits | AID 2130, 2009;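 active means inhibition above the campaign mean of all compounds plus 3 SD, cut at about 26% in these data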;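 further: competitive labeling of PME-1 active site by serine hydrolase directed probe; 0% = PME-1 with DMSO and 100% = wells lacking PME-1 enzyme; inhibitors block probe labeling so polarization falls and inhibition rises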
Fam108B inh: mouse Fam108B serine hydrolase inhibitors, primary screen, counter-screen for RBBP9 inhibitor project, biochemical, fluorescence polarization. recombinant Fam108B, FP-Rh probe fluorescence polarization. inhibition, % at 9.51 µM. 300,000 compounds, 0.33% hits. AID 1947, 2009;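 active means inhibition above the screen mean inhibition plus 3 SD, computed separately per campaign, cut at about 18% in these data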;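 further: inhibitors lower polarization as less probe binds the enzyme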
LYPLA2 inh: LYPLA2 inhibitors, primary screen, counter-screen for PME1 inhibitor project, biochemical, fluorescence polarization, FP-Rh probe ABPP; AID 2177, 2009; 320,000 compounds, 0.38% hits; recombinant LYPLA2; inhibition, % at 5.9 µM;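 active means inhibition above the screen-wide mean plus 3 SD, limit set per campaign, cut at about 26% in these data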;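 further: 0% = LYPLA2 with DMSO and 100% = wells lacking LYPLA2 enzyme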
Target sequence (O95372 whole entry, looked up): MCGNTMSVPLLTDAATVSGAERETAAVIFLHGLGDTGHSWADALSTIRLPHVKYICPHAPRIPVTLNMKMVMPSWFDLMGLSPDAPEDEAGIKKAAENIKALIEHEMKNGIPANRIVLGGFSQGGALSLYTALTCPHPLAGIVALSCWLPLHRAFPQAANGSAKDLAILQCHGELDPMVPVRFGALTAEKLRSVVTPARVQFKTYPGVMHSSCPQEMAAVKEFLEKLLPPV
RBBP9 inhibitor: human RBBP9 inhibitors, primary screen, biochemical, fluorescence polarization, FP-Rh probe, HTS; Serine hydrolase RBBP9 (Homo sapiens), O75884; recombinant RBBP9; inhibition, % at 7.94 µM; 220,000 compounds, 0.2% hits;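 active means inhibition above the campaign mean of all tested compounds plus 3 SD, cut at about 14% in these data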;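 further: plate controls were DMSO wells with RBBP9 for no effect and wells lacking RBBP9 protein for full effect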
Target sequence (O75884 whole entry, looked up): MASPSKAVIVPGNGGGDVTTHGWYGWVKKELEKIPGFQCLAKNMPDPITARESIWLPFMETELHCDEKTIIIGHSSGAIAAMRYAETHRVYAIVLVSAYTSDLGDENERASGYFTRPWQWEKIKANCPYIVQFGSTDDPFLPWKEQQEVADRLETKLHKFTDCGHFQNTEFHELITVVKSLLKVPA
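Material: RBBP9 protein. Amount: RBBP9 at 2.5 µM in dispensed solution, before mixing. Schedule: 30 min then 45 min, 25 °C. Medium: Tris buffer pH 8.0, NaCl, Pluronic. Measured by: fluorescence polarization. Measure: percent inhibition from mP, scaled between DMSO and no-protein wells. Replication: one well per compound.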
LYPLA1 inh: LYPLA1 inhibitors, primary screen, counter-screen for PME1 inhibitor project, biochemical, fluorescence polarization, FP-Rh probe ABPP | recombinant LYPLA1 | inhibition, % at 5.9 µM | 320,000 compounds, 0.16% hits;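 active means inhibition above the mean of all tested compounds plus 3 SD, set per campaign, cut at about 14% in these data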;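 further: inhibitors block serine hydrolase probe labeling of LYPLA1 so polarization falls; 0% = enzyme with DMSO and 100% = wells lacking LYPLA1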
Target sequence (O75608 whole entry, looked up): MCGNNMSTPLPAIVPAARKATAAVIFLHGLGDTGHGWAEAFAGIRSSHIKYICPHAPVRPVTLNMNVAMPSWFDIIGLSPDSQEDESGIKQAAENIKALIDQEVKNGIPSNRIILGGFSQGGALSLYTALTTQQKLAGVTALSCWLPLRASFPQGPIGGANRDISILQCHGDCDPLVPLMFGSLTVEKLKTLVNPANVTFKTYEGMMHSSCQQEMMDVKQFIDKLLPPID
PAD4 inh: human PAD4 inhibitors, primary screen, biochemical, fluorescence polarization, 1536-well format; Protein-arginine deiminase type-4 (Homo sapiens), Q9UM07; recombinant PAD4, RCA probe fluorescence polarization; inhibition, % at 6.36 µM; 330,000 compounds, 0.41% hits; AID 485272, 2010;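 active means percent inhibition above a cutoff equal to the mean of all tested compounds plus 3 SD, cut at about 15% in these data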;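 further: 0% = PAD4 with RCA probe and DMSO and 100% = probe without PAD4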
RBBP9 inh conf: human RBBP9 inhibitors, retest, confirmation, biochemical, fluorescence polarization, FP-Rh probe, triplicate; inhibition, % at 7.94 µM; recombinant RBBP9; 410 compounds, 36% hits; shares compounds with RBBP9 inhibitor;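 active means inhibition above the hit cutoff derived for the primary screen, cut at about 15% in these data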;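 further: 0% = RBBP9 with DMSO and 100% = wells lacking RBBP9 protein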
Fam108b inh conf: mouse Fam108b serine hydrolase inhibitors, confirmation, counter-screen for RBBP9 inhibitor project, biochemical, fluorescence polarization, triplicate; shares compounds with Fam108B inh; recombinant Fam108b, FP-Rh probe fluorescence polarization; inhibition, % at 9.51 µM; 930 compounds, 44% hits;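 active means inhibition above a limit from the primary screen, the mean over all compounds plus 3 SD, cut at about 19% in these data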;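 further: 0% = median of active Fam108b wells and 100% = catalytically dead S170A mutant; inhibitors free the probe so polarization falls as inhibition rises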
* = called active by the depositor; x = no result shown; ! = a repeat was not active. In the library only some 1.3% were active in any assay of this set; here they are far more common.

SMILES	PME-1 inh	Fam108B inh	LYPLA2 inh	RBBP9 inhibitor	LYPLA1 inh	PAD4 inh	others
CCOP(=O)(OCC)/C(C#N)=C/c1ccc(Br)cc1	2	-2	-1	-2	4	1
O=c1[nH]c(=S)[nH]c(O)c1N=Nc1cc(S(=O)(=O)Nc2ccc(Cl)cc2)ccc1Cl	41*	x	2	x	-3	-1
N#Cc1ccccc1Cn1cc(C(=O)C2CC2)c2ccccc21	63*	6	0	-7	-2	-1
Cc1nonc1OCCNc1ccc([N+](=O)[O-])c2cccnc12	7	-2	0	-4	2	-3
O=C1NC(=O)N(c2ccccc2)C(=O)/C1=C\c1ccc([N+](=O)[O-])s1	3	19*	-9	-10	-3	-6	Fam108b inh conf=12
Cc1ccc(C(O)P(=O)(Oc2ccccc2)Oc2ccccc2)cc1 (stereo unspecified)	38*	3	8	x	2	4
CC(C)CCOP(N)(=O)Oc1ccccc1Cl (stereo unspecified)	30*	-1	7	x	7	-2
Cc1c(N=Nc2c(O)n(Cc3ccccc3)c(=O)[nH]c2=O)c(=O)n(-c2ccccc2)n1C	-4	-4	-3	-8	-2	-6
CCCCn1c(NC(=O)c2ccc(Br)o2)c(C(=O)OCC)c2nc3ccccc3nc21	34*	59*	89*	-2	81*	72*
CN(C)[C@@H]1C(=O)C(C(N)=O)=C(O)[C@@]2(O)C(=O)C3=C(O)c4c(O)cccc4[C@@](C)(O)[C@H]3C[C@@H]12	-9	52*	7	x	-8	0	Fam108b inh conf=55*
CCCCn1c(O)c(C=Nc2c(C)n(C)n(-c3ccccc3)c2=O)c(=O)[nH]c1=O	-3	-3	-7	-8	-1	-5
O=P(Oc1ccccc1)(Oc1ccccc1)C(O)c1ccccc1 (stereo unspecified)	46*	2	8	x	0	-2
CC1=NN(c2ccccc2)C(=O)C1/C=C1/C(=O)NC(=O)N(c2cccc(C)c2)C1=O (stereo unspecified)	x	x	x	-3	x	x
CC1=C2[C@@H]3OC(=O)[C@H](C)C3CC[C@@]2(C)C=CC1=O (stereo partly specified)	5	8	4	x	4	-1
COc1ccc(OC)c(N2C(=O)NC(=O)/C(=C\c3ccc([N+](=O)[O-])s3)C2=O)c1	-1	44*	10	-5	-3	-26	Fam108b inh conf=11
O=C1NC(=O)C(=Cc2cc3c(cc2[N+](=O)[O-])OCO3)C(=O)N1	-1	0	-1	-3	0	-7
Cc1ccc2c(c1Cl)NC(C(=O)O)C1CC(Sc3ccccc3[N+](=O)[O-])C(Cl)C21 (stereo unspecified)	0	27*	-13	7	-1	0	Fam108b inh conf=11
CN(C)C1C(=O)C(C(N)=O)=C(O)C2(O)C(=O)C3=C(O)c4c(O)cccc4C(C)(O)C3CC12 (stereo unspecified)	-7	9	-2	x	-2	-1
CN(C)C(CNC(=O)Cc1c(Cl)cccc1Cl)c1ccccc1 (stereo unspecified)	0	2	11	5	2	-4
O=C(O)c1ccccc1-c1ccc(C=C2C(=O)N(c3ccccc3)C(=S)N(c3ccccc3)C2=O)o1	-3	-2	1	x	-3	-8
O=[N+]([O-])c1ccc(C2[C@H]3C(c4ccccc4)=NC4(CCCCC4)N23)cc1 (stereo partly specified)	1	1	-5	-7	-2	-3
CCC1(OC(=O)c2ccccc2)CC(C)N(C)CC1C (stereo unspecified)	-3	-2	-4	x	1	4
Cc1cccc(N2C(=O)NC(=O)/C(=C/c3cc4c(cc3[N+](=O)[O-])OCO4)C2=O)c1	45*	3	-3	3	-2	-3
CCCCn1c(N)c(C(=O)NCCN2CCOCC2)c2nc3ccccc3nc21	3	-1	2	-4	-1	-4
COc1cc(/C=C/c2nc3ccccc3c(=O)n2-c2ccccc2O)ccc1O	10	1	-1	x	-3	1
SMILES	PME-1 inh	Fam108B inh	LYPLA2 inh	RBBP9 inhibitor	LYPLA1 inh	PAD4 inh	others
O=c1c2ccccc2nc(/C=C/c2ccc(O)c(O)c2)n1-c1ccccc1	27*	-10	-20	x	-15	-4
CN[C@H]1C[C@H]2O[C@@](C)([C@H]1OC)n1c3ccccc3c3c4c(c5c6ccccc6n2c5c31)C(=O)NC4	52*	48*	-3	0	-19	3
NP(=O)(OCCCc1ccccc1)Oc1ccccc1Cl (stereo unspecified)	59*	2	2	x	1	-4
CN(C)[C@@H]1C(=O)C(C(N)=O)=C(O)[C@@]2(O)C(=O)C3=C(O)c4c(O)cccc4[C@@](C)(O)C3[C@H](O)C12 (stereo partly specified)	-8	32*!	-6	x	-8	-1	Fam108b inh conf=34*
COc1cc(/C=C/c2nc3ccccc3c(=O)n2-c2cccc(O)c2)ccc1O	36*	3	-4	-19	-7	-4
N#Cc1ccccc1Cn1cc(C(=O)c2ccco2)c2ccccc21	5	2	-3	-10	-5	-3
CN(C)S(=O)(=O)c1cccc(C(=O)N2CCC(C(=O)O)(c3ccccc3)CC2)c1	-1	0	5	x	5	0
CC1=NN(c2ccccc2)C(=O)C1/C=C1/C(=O)NC(=O)N(c2cc(C)cc(C)c2)C1=O (stereo unspecified)	0	-1	-2	-9	2	16*
O=C(COc1ccccc1)N1CCN(C/C=C/c2ccccc2)CC1	1	-3	6	3	-2	-2
CCN(CC)C(=O)c1ccc2c(c1)C1C(Cl)C(Sc3ccccc3[N+](=O)[O-])CC1C(C(=O)O)N2 (stereo unspecified)	14	47*	2	28*	0	-1	RBBP9 inh conf=11;Fam108b inh conf=7
CC(C)(C)OC(=O)c1c(N)n(Cc2ccco2)c2nc3ccccc3nc12	-1	-2	-4	-9	-3	19*
O=C1NC(=O)N(Cc2ccccc2)C(=O)/C1=C\c1ccco1	-1	3	-5	-11	-1	-22
CCCCn1c(C)c(C(=O)OCC)c2c(CN3CCCC3)c(O)ccc21	27*	46*	-3	x	-2	-3	Fam108b inh conf=2
CCCCn1c(O)c(C=NC2CC3CCC2(C)C3(C)C)c(=O)[nH]c1=O (stereo unspecified)	7	4	7	-8	4	-5

Compound activity: PubChem BioAssay, The Scripps Research Institute Molecular Screening Center
